Data as given in ChEMBL document CHEMBL3621160, “Pseudosaccharin amines as potent and selective KV1.5 blockers” (Bioorg Med Chem Lett, 2015).

Legend:
MAO-A = MAO-A (Homo sapiens, UniProt P21397); assay: Inhibition of human MAOA at 10 uM relative to control
In short: (§1)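 Screening panel of over 37 receptors and enzymes relevant to cardiovascular effects or toxicity. Each target was tested at a single concentration of 10 µM, with % activity reported.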

[1] = biological target: Glucocorticoid receptor (Rattus norvegicus) (UniProt P06536); assay: Inhibition of rat glucocorticoid receptor at 10 uM relative to control; in short: as §1
[2] = biological target: D(3) dopamine receptor (Homo sapiens) (UniProt P35462); assay: Inhibition of human dopamine D3 receptor at 10 uM relative to control; in short: as §1
Rattus norvegicus [3] = organism: Rattus norvegicus; assay: Inhibition of rat sodium channel site 2 at 10 uM relative to control
In short: (§2)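 Single-concentration screen at 10 µM across a panel of over 37 receptors and enzymes linked to cardiovascular effects or toxicity. Read-out is percent activity.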

[4] = Half life in rat at 2 mg/kg administered as intra-arterial infusion for 10 mins and 5 mg/kg, po; type: ADME, organism-based; conditions: in vivo
In short: (§3)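 Rats (3 per compound) received intra-arterial infusion over 10 min or oral gavage. Vehicle for both routes was 40% PEG 400, 40% water and 20% ethanol. Values are means of 3 animals.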

[5] = AUC in rat at 5 mg/kg, po; type: ADME, organism-based; conditions: in vivo; in short: as §3
[6] = biological target: Sodium-dependent serotonin transporter (Homo sapiens) (UniProt P31645); assay: Inhibition of human SERT at 10 uM relative to control; in short: as §1
Oryctolagus cuniculus [7] = organism: Oryctolagus cuniculus; assay: Toxicity in rabbit assessed as effect on ventricular effective refractory period; type: organism-based, Cardiac ventricle; conditions: in vivo
In short: (§4)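 Rabbits were dosed at 0.3, 1.0 and 3.0 mg/Kg. Effective refractory period was measured in atrium and ventricle, and blood pressure was recorded. The plasma concentration giving 20% atrial ERP prolongation (EC20) was calculated.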

Oryctolagus cuniculus [8] = assay: Toxicity in rabbit assessed as increase in blood pressure at 0.3 to 3 mg/kg; type: organism-based; conditions: in vivo; in short: as §4
Oryctolagus cuniculus [9] = organism: Oryctolagus cuniculus; assay: Toxicity in rabbit assessed as increase in gastrointestinal motility; type: organism-based; conditions: in vivo
[10] = Metabolic stability in rat liver microsomes assessed as compound remaining at 3 uM after 10 mins; type: ADME; conditions: read-out: Stability
In short: (§5)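 Parent compound at 3 µM was incubated 10 min in human, rat or mouse liver microsomes with appropriate co-factors. Read-out is percent of parent remaining.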

Rattus norvegicus [11] = organism: Rattus norvegicus; assay: Inhibition of rat L-type calcium channel dihydropyridine binding site at 10 uM relative to control; in short: as §2
[12] = Volume of distribution at steady state in rat at 2 mg/kg administered as intra-arterial infusion for 10 mins and 5 mg/kg, po; type: ADME, organism-based; conditions: in vivo, read-out: Vdss
In short: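 Rat PK: 2.0 mg/kg by intra-arterial infusion over 10 min and 5.0 mg/kg by oral gavage, vehicle 40% PEG 400, 40% water, 20% ethanol for both routes; Vss from 3 animals, reported as mean.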

Rattus norvegicus [13] = organism: Rattus norvegicus; assay: Inhibition of rat choline transporter at 10 uM relative to control; in short: as §2
[14] = Metabolic stability in mouse liver microsomes assessed as compound remaining at 3 uM after 10 mins; type: ADME; conditions: read-out: Stability; in short: as §5
[15] = biological target: Adenosine receptor A2a (Homo sapiens) (UniProt P29274); assay: Inhibition of human adenosine A2A receptor at 10 uM relative to control; in short: as §1
[16] = biological target: Acetylcholinesterase (Homo sapiens) (UniProt P22303); assay: Inhibition of human acetylcholinesterase at 10 uM relative to control
[17] = biological target: D(1A) dopamine receptor (Homo sapiens) (UniProt P21728); assay: Inhibition of human dopamine D1 receptor at 10 uM relative to control; in short: as §1
[18] = biological target: Mu-type opioid receptor (Homo sapiens) (UniProt P35372); assay: Inhibition of human mu opioid receptor at 10 uM relative to control; in short: as §1
[19] = biological target: L-type calcium channel, benzothiazepine binding site (Rattus norvegicus, UniProt P22002+P27732+Q02485); assay: Inhibition of rat L-type calcium channel benzothiazepine binding site at 10 uM relative to control; in short: as §1
[20] = biological target: Phosphodiesterase 4 (Homo sapiens) (UniProt P27815+Q08499+Q07343+Q08493); assay: Inhibition of human PDE4 at 10 uM relative to control; type: protein assay; in short: as §1
[21] = biological target: Neuropeptide Y receptor type 1 (Homo sapiens) (UniProt P25929); assay: Inhibition of human NPY1-R at 10 uM relative to control; in short: as §1
[22] = biological target: Calcitonin receptor (Homo sapiens) (UniProt P30988); assay: Inhibition of human calcitonin receptor at 10 uM relative to control; in short: as §1
[23] = biological target: Mineralocorticoid receptor (Rattus norvegicus) (UniProt P22199); assay: Inhibition of rat aldosterone receptor at 10 uM relative to control; in short: as §1
[24] = biological target: Cannabinoid receptor 1 (Homo sapiens) (UniProt P21554); assay: Inhibition of human CB1 receptor at 10 uM relative to control; in short: as §1
[25] = biological target: Adenosine receptor A3 (Homo sapiens) (UniProt P0DMS8); assay: Inhibition of human adenosine A3 receptor at 10 uM relative to control; in short: as §2
[26] = biological target: Melanocyte-stimulating hormone receptor (Homo sapiens) (UniProt Q01726); assay: Inhibition of human MC1 receptor at 10 uM relative to control; in short: as §1
[27] = biological target: B1 bradykinin receptor (Homo sapiens) (UniProt P46663); assay: Inhibition of human bradykinin B1 receptor at 10 uM relative to control; in short: as §1

Chain of MAO-A (P21397 whole entry): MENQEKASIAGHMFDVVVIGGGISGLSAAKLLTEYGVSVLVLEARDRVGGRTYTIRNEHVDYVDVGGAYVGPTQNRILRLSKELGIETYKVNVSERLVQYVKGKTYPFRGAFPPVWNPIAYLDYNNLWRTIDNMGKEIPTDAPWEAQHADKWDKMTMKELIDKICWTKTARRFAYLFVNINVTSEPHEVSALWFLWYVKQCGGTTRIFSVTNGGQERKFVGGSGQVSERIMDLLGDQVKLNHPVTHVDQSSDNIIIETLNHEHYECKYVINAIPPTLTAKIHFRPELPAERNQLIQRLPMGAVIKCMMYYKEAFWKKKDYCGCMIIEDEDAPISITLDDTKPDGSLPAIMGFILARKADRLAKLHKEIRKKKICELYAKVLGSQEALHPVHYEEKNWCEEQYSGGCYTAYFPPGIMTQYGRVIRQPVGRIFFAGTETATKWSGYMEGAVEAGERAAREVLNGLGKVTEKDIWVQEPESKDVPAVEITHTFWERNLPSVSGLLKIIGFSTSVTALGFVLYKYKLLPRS
Chain of Glucocorticoid receptor (Rattus norvegicus) (P06536 whole entry): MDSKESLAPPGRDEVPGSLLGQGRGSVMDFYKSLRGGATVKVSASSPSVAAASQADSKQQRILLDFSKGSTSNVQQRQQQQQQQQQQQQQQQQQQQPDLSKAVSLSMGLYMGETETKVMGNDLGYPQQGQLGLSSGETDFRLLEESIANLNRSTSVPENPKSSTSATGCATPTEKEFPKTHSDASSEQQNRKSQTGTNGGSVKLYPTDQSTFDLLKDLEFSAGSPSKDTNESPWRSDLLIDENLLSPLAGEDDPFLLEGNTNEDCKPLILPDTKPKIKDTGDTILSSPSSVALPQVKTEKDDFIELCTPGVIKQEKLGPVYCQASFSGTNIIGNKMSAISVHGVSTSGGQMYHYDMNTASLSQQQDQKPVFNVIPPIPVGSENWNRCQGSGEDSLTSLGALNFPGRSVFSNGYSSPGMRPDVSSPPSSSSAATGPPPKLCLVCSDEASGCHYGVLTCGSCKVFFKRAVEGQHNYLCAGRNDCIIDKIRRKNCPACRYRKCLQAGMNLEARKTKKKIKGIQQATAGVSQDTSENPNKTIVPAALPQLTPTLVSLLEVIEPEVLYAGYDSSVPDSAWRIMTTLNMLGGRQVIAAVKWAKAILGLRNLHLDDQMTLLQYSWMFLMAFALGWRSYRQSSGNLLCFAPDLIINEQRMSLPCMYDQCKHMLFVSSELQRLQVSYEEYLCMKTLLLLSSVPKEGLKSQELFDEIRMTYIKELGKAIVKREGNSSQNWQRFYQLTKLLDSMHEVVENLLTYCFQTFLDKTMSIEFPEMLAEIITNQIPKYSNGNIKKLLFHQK
Chain of Adenosine receptor A2a (Homo sapiens) (P29274 whole entry): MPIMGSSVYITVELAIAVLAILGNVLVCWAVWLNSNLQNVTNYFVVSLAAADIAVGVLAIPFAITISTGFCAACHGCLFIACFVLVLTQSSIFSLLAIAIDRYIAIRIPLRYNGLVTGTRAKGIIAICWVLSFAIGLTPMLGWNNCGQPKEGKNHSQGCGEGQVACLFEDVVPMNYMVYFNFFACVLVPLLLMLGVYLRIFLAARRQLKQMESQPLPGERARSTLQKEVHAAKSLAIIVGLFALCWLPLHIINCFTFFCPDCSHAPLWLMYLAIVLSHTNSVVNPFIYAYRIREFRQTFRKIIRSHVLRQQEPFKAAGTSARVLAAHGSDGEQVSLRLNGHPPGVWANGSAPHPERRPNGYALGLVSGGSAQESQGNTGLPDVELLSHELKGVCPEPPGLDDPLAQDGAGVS
Chain of D(1A) dopamine receptor (Homo sapiens) (P21728 whole entry): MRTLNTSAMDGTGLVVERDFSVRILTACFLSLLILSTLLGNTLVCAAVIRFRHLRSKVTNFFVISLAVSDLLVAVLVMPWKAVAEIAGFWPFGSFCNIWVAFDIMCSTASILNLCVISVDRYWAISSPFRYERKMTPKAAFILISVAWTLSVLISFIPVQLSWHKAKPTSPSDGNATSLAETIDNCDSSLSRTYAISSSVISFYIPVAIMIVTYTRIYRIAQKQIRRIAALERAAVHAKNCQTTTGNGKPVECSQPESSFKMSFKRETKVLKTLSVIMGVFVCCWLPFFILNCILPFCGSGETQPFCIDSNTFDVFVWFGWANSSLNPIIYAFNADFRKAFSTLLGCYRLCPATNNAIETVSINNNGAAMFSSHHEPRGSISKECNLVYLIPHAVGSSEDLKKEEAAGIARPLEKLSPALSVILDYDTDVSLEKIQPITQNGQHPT
Chain of Mu-type opioid receptor (Homo sapiens) (P35372 whole entry): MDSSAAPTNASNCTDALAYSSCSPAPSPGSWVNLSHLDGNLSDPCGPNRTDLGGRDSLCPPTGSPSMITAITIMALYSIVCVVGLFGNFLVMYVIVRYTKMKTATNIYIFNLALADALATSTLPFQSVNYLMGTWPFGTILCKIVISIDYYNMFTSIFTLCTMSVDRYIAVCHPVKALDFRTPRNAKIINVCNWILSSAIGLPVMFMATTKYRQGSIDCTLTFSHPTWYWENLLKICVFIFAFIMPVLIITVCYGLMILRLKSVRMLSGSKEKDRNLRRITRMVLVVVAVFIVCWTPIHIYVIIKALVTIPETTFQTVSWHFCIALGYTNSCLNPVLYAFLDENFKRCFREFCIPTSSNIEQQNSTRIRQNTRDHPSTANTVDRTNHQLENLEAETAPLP
Chain of Acetylcholinesterase (Homo sapiens) (P22303 whole entry): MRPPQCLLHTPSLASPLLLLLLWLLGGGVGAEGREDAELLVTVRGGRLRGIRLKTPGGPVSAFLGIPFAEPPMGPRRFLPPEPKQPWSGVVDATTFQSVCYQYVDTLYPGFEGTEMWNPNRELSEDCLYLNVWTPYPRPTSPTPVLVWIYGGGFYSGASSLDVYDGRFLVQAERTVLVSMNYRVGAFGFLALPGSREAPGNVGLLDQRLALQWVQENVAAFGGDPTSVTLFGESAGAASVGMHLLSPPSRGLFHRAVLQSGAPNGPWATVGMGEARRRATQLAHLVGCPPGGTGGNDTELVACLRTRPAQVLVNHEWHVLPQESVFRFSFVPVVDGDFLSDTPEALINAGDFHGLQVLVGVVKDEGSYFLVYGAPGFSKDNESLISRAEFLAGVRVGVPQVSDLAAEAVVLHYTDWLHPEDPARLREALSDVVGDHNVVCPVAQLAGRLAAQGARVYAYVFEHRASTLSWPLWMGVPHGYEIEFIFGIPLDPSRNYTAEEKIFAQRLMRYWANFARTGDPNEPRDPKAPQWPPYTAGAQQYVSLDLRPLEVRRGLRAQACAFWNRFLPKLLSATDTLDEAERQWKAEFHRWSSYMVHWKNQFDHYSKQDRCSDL
Chain of D(3) dopamine receptor (Homo sapiens) (P35462 whole entry): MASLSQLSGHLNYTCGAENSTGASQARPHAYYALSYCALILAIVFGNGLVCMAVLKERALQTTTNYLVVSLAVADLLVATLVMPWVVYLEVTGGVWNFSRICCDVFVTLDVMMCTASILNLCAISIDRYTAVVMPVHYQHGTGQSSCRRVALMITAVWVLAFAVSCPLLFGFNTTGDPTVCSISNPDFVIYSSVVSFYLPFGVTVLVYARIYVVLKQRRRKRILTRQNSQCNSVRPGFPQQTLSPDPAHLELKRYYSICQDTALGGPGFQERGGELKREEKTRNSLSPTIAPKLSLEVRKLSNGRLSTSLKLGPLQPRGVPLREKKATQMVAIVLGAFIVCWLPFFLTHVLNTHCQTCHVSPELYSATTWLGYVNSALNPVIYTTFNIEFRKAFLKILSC
Chain of Sodium-dependent serotonin transporter (Homo sapiens) (P31645 whole entry, looked up): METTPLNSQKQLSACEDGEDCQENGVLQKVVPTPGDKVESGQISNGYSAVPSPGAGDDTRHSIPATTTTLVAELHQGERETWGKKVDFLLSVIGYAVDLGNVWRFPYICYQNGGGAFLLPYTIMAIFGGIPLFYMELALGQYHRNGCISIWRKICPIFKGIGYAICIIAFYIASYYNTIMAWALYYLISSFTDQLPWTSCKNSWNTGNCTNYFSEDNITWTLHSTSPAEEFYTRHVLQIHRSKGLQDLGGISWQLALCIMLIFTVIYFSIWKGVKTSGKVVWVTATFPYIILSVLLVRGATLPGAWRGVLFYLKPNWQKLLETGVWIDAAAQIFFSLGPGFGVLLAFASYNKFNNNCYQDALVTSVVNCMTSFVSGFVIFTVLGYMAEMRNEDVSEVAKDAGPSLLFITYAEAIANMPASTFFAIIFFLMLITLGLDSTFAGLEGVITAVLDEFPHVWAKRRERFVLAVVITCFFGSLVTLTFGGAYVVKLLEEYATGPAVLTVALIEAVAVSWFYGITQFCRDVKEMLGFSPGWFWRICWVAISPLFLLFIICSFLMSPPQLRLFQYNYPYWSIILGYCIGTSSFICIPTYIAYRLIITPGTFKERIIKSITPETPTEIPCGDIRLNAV
Chain of Adenosine receptor A3 (Homo sapiens) (P0DMS8 whole entry): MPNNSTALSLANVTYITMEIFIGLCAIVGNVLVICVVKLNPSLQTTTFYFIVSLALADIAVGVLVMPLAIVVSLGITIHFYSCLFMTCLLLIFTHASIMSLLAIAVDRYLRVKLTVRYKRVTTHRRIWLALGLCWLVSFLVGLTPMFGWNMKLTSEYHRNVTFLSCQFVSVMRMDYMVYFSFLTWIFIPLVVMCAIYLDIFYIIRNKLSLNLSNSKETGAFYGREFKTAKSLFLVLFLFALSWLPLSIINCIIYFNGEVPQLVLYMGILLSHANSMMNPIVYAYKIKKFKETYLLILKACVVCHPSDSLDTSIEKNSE
Chain of Melanocyte-stimulating hormone receptor (Homo sapiens) (Q01726 whole entry, looked up): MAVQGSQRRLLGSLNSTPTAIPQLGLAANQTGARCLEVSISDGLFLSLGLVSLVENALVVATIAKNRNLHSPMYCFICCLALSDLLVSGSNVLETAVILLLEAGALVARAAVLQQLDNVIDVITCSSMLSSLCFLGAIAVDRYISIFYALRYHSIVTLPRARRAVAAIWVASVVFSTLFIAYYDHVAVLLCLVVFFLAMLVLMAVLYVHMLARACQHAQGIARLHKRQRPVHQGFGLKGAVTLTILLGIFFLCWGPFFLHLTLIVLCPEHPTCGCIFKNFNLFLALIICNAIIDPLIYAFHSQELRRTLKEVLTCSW

| Structure (SMILES) | inhibition at 10 µM (MAO-A) | inhibition [1] | inhibition [2] | inhibition (Rattus norvegicus [3]) | half-life [4] | AUC [5] | inhibition [6] | Activity (Oryctolagus cuniculus [7]) | Activity (Oryctolagus cuniculus [8]) | remaining at 10 min, 3 µM [10] | inhibition (Rattus norvegicus [11]) | Vd [12] | inhibition (Rattus norvegicus [13]) | remaining at 10 min, 3 µM [14] | inhibition [15] | inhibition [16] | inhibition [17] | inhibition [18] | inhibition at 10 µM [19] | inhibition [20] | also measured |
| --- | --- | --- | --- | --- | --- | --- | --- | --- | --- | --- | --- | --- | --- | --- | --- | --- | --- | --- | --- | --- | --- |
| COc1cccc2c1C(NC[C@]1(c3ccccc3)CC[C@H](O)CC1)=NS2(=O)=O | 3% | 14% | -9% | 9% | 306 min | 2.7 µM·h | 10% | Non-toxic | 19% | 68% | 3% | 3.2 L/kg | 17% | 53% | -5% | 53% | 0% | 0% | 0% | 26% | Activity (Oryctolagus cuniculus [9]): Toxic |
| COc1cccc2c1C(NC[C@]1(c3ccccc3)CC[C@H](NC(=O)OC(C)C)CC1)=NS2(=O)=O | 10% | 17% | 11% | 30% | 54 min | 1.8 µM·h | -6% | Non-toxic | 17% | 29% | 13% | 0.3 L/kg | 1% | < 1% | 23% | 55% | 3% | 31% | 15% | 25% | inhibition [21]: 8%; inhibition [22]: 4%; inhibition [23]: 16%; inhibition [24]: -8%; inhibition [25]: 64%; inhibition [26]: -6%; inhibition [27]: -4% |
